Measurements from ChEMBL document CHEMBL2151038, “Synthesis, characterization and biological evaluation of some novel 2,4-thiazolidinediones as potential cytotoxic, antimicrobial and antihyperglycemic agents” (Bioorg Med Chem Lett, 2012).
Converted amounts (≈) assume the structure as drawn.

Assays:
[1] = test system: Proteus vulgaris; test: Antibacterial activity against Proteus vulgaris NCIM 2813 after 24 hrs by NCCLS agar well diffusion method; format: functional; details: NCIM 2813, 24 h
Summary of the method: (§1)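 Nutrient agar seeded with 0.1 mL bacterial suspension (10⁵ CFU/mL in 0.85% saline). 6 mm wells filled with 0.1 mL compound. Plates in triplicate, 37 ± 0.5 °C for 24 h. MIC = lowest concentration giving complete growth inhibition.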

[2] = test system: Rattus norvegicus; test: Antihyperglycemic activity in streptozotocin-induced type 2 diabetic Wistar albino rat assessed as reduction in plasma glucose level at 30 mg/kg, po by glucometer; format: functional
Summary of the method: (§2)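 Wistar albino rats of either sex, 150–200 g, fasted 16 h. Diabetes induced by nicotinamide 150 mg/kg, then STZ 65 mg/kg in citrate buffer pH 4.5. Glucose confirmed after 48 h. Groups of six. Oral dosing as 0.25% sodium CMC suspension at 10, 30 or 50 mg/kg. Rosiglitazone was the reference. Retro-orbital plasma glucose measured by glucometer before dosing and at 1, 2, 4, 6, 8, 12 and 24 h. Results as mean ± SEM, compared by ANOVA, t-test and Dunnett's test.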

[3] = test system: Penicillium chrysogenum; test: Antifungal activity against Penicillium chrysogenum NCIM 738 after 48 hrs by NCCLS agar well diffusion method; format: functional; details: NCIM 738, 48 h
Summary of the method: (§3)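 Spore suspensions in sterile distilled water adjusted to 10⁶ CFU/mL, 0.1 mL spread on potato-dextrose agar. 6 mm wells received 0.1 mL compound in 1% DMSO (final 16–512 µg/mL). Controls: 1% DMSO and ketoconazole (16 µg/mL). Triplicate plates, 48 h at 28 ± 0.2 °C. MIC = lowest concentration completely inhibiting growth.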

[4] = test system: Artemia salina; test: Cytotoxicity in brine shrimps larvae assessed as mortality after 24 hrs; format: functional; details: read-out: ED50 (the source's name)
Summary of the method: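 Artemia salina nauplii hatched 38 h under constant aeration in sterile brine (sea salt 38 g/L, pH 8.5 with 1 N NaOH). Ten nauplii per vial were exposed to a range of compound concentrations at 37 °C for 24 h under incandescent light, alongside vehicle-treated controls. Survivors were counted, % lethality was taken from mean survivors versus control, and ED50 came from probit analysis.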

[5] = Toxicity in mouse assessed as changes in vital functions; format: organism-based; details: in vivo
[6] = test system: Aspergillus oryzae; test: Antifungal activity against Aspergillus oryzae NCIM 643 after 48 hrs by NCCLS agar well diffusion method; format: functional; details: NCIM 643, 48 h; summary of the method: as §3
[7] = test system: Aspergillus niger; test: Antifungal activity against Aspergillus niger NCIM 548 after 48 hrs by NCCLS agar well diffusion method; format: functional; details: NCIM 548, 48 h; summary of the method: as §3
[8] = test system: Micrococcus luteus; test: Antibacterial activity against Micrococcus luteus NCIM 2155 after 24 hrs by NCCLS agar well diffusion method; format: functional; details: NCIM 2155, 24 h; summary of the method: as §1
[9] = test system: Escherichia coli; test: Antibacterial activity against Escherichia coli NCIM 2065 after 24 hrs by NCCLS agar well diffusion method; format: functional; details: NCIM 2065, 24 h; summary of the method: as §1
[10] = test system: Pseudomonas aeruginosa; test: Antibacterial activity against Pseudomonas aeruginosa NCIM 2036 after 24 hrs by NCCLS agar well diffusion method; format: functional; details: NCIM 2036, 24 h; summary of the method: as §1
[11] = test system: Rattus norvegicus; test: Antihyperglycemic activity in streptozotocin-induced type 2 diabetic Wistar albino rat assessed as reduction in plasma glucose level at 50 mg/kg, po by glucometer; format: functional; summary of the method: as §2
[12] = test system: Candida albicans; test: Antifungal activity against Candida albicans NCIM 3102 after 48 hrs by NCCLS agar well diffusion method; format: functional; details: NCIM 3102, 48 h; summary of the method: as §3
[13] = test system: Bacillus pumilus; test: Antibacterial activity against Bacillus pumilus NCIM 2327 after 24 hrs by NCCLS agar well diffusion method; format: functional; details: NCIM 2327, 24 h; summary of the method: as §1
[14] = test system: Bacillus subtilis; test: Antibacterial activity against Bacillus subtilis NCIM 2063 after 24 hrs by NCCLS agar well diffusion method; format: functional; details: NCIM 2063, 24 h; summary of the method: as §1
[15] = test system: Staphylococcus aureus; test: Antibacterial activity against Staphylococcus aureus NCIM 2079 after 24 hrs by NCCLS agar well diffusion method; format: functional; details: NCIM 2079, 24 h; summary of the method: as §1
[16] = test system: Klebsiella pneumoniae; test: Antibacterial activity against Klebsiella pneumoniae NCIM 5082 after 24 hrs by NCCLS agar well diffusion method; format: functional; details: NCIM 5082, 24 h; summary of the method: as §1
[17] = test system: Rattus norvegicus; test: Antihyperglycemic activity in po dosed streptozotocin-induced type 2 diabetic Wistar albino rat assessed as reduction in plasma glucose level by glucometer; format: functional, organism-based; summary of the method: as §2
[18] = test system: Rattus norvegicus; test: Antihyperglycemic activity in streptozotocin-induced type 2 diabetic Wistar albino rat assessed as reduction in plasma glucose level at 10 mg/kg, po by glucometer; format: functional; summary of the method: as §2

Row | Structure (SMILES) | MIC [1] | Activity [2] | MIC [3] | EC50 [4] | MTD [5] | MIC [6] | MIC [7] | MIC [8] | MIC [9] | MIC [10] | Activity [11] | MIC [12] | MIC [13] | MIC [14] | MIC [15] | MIC [16] | Activity [17] | Activity [18]
1 | O=C1NC(=O)/C(=C/c2ccc(/C=C/C(=O)c3ccccc3)cc2)S1 | 512 µg/mL (≈ 1530 µM) | 11.51 mg/dL | 512 µg/mL (≈ 1530 µM) | 44.7 µg/mL (≈ 133 µM) | 2000 mg/kg | 512 µg/mL (≈ 1530 µM) | 512 µg/mL (≈ 1530 µM) | 512 µg/mL (≈ 1530 µM) | 256 µg/mL (≈ 763 µM) | 256 µg/mL (≈ 763 µM) | 15.61 mg/dL | 512 µg/mL (≈ 1530 µM) | 256 µg/mL (≈ 763 µM) | 256 µg/mL (≈ 763 µM) | 512 µg/mL (≈ 1530 µM) | 512 µg/mL (≈ 1530 µM) | Dose-dependent effect | 
2 | O=C1NC(=O)/C(=C/c2ccc(/C=C/C(=O)c3ccc([N+](=O)[O-])cc3)cc2)S1 | 512 µg/mL (≈ 1350 µM) | 16.74 mg/dL | 256 µg/mL (≈ 673 µM) | 49.3 µg/mL (≈ 130 µM) | 2000 mg/kg | 512 µg/mL (≈ 1350 µM) | 512 µg/mL (≈ 1350 µM) | 512 µg/mL (≈ 1350 µM) | 512 µg/mL (≈ 1350 µM) | 256 µg/mL (≈ 673 µM) | 22.73 mg/dL | 256 µg/mL (≈ 673 µM) | 512 µg/mL (≈ 1350 µM) | 256 µg/mL (≈ 673 µM) | 512 µg/mL (≈ 1350 µM) | 512 µg/mL (≈ 1350 µM) | Dose-dependent effect | 13.63 mg/dL
3 | O=C1NC(=O)/C(=C/c2ccc(/C=C/C(=O)c3cccc(F)c3)cc2)S1 | 64 µg/mL (≈ 181 µM) | 16.87 mg/dL | 64 µg/mL (≈ 181 µM) | 9.28 µg/mL (≈ 26.3 µM) | 2000 mg/kg | 64 µg/mL (≈ 181 µM) | 64 µg/mL (≈ 181 µM) | 64 µg/mL (≈ 181 µM) | 32 µg/mL (≈ 90.6 µM) | 32 µg/mL (≈ 90.6 µM) | 20.66 mg/dL | 64 µg/mL (≈ 181 µM) | 32 µg/mL (≈ 90.6 µM) | 32 µg/mL (≈ 90.6 µM) | 32 µg/mL (≈ 90.6 µM) | 32 µg/mL (≈ 90.6 µM) | Dose-dependent effect | 12.08 mg/dL
4 | O=C1NC(=O)/C(=C/c2ccc(/C=C/C(=O)c3cccs3)cc2)S1 | 64 µg/mL (≈ 187 µM) | 11.66 mg/dL | 32 µg/mL (≈ 93.7 µM) | 4 µg/mL (≈ 11.7 µM) | 2000 mg/kg | 32 µg/mL (≈ 93.7 µM) | 32 µg/mL (≈ 93.7 µM) | 32 µg/mL (≈ 93.7 µM) | 32 µg/mL (≈ 93.7 µM) | 32 µg/mL (≈ 93.7 µM) | 13.71 mg/dL | 32 µg/mL (≈ 93.7 µM) | 16 µg/mL (≈ 46.9 µM) | 32 µg/mL (≈ 93.7 µM) | 32 µg/mL (≈ 93.7 µM) | 16 µg/mL (≈ 46.9 µM) | Dose-dependent effect | 
5 | O=C1NC(=O)/C(=C/c2ccc(/C=C/C(=O)c3ccc4c(c3)Cc3ccccc3-4)cc2)S1 | 512 µg/mL (≈ 1210 µM) | 44.62 mg/dL | 512 µg/mL (≈ 1210 µM) | 39.7 µg/mL (≈ 93.6 µM) | 2000 mg/kg | 256 µg/mL (≈ 604 µM) | 256 µg/mL (≈ 604 µM) | 512 µg/mL (≈ 1210 µM) | 128 µg/mL (≈ 302 µM) | 128 µg/mL (≈ 302 µM) | 52.81 mg/dL | 256 µg/mL (≈ 604 µM) | 256 µg/mL (≈ 604 µM) | 256 µg/mL (≈ 604 µM) | 256 µg/mL (≈ 604 µM) | 256 µg/mL (≈ 604 µM) | Dose-dependent effect | 39.83 mg/dL
6 | CC(=O)N1CCN(c2ccc(OCC3COC(Cn4ccnc4)(c4ccc(Cl)cc4Cl)O3)cc2)CC1 (stereo unspecified) [KETOCONAZOLE] |  |  | 16 µg/mL (≈ 30.1 µM) |  |  | 16 µg/mL (≈ 30.1 µM) | 16 µg/mL (≈ 30.1 µM) |  |  |  |  | 16 µg/mL (≈ 30.1 µM) |  |  |  |  |  | 
7 | CN(CCOc1ccc(CC2SC(=O)NC2=O)cc1)c1ccccn1 (stereo unspecified) [ROSIGLITAZONE] |  | 14.83 mg/dL |  |  |  |  |  |  |  |  | 12.74 mg/dL |  |  |  |  |  |  | 38.57 mg/dL
8 | O=C1NC(=O)/C(=C/c2ccc(/C=C/C(=O)c3ccccc3O)cc2)S1 | 512 µg/mL (≈ 1460 µM) |  | 512 µg/mL (≈ 1460 µM) | 41.4 µg/mL (≈ 118 µM) | 2000 mg/kg | 512 µg/mL (≈ 1460 µM) | 512 µg/mL (≈ 1460 µM) | 512 µg/mL (≈ 1460 µM) | 256 µg/mL (≈ 729 µM) | 256 µg/mL (≈ 729 µM) | 14.44 mg/dL | 512 µg/mL (≈ 1460 µM) | 512 µg/mL (≈ 1460 µM) | 512 µg/mL (≈ 1460 µM) | 256 µg/mL (≈ 729 µM) | 512 µg/mL (≈ 1460 µM) | Dose-dependent effect | 
